Assay outcomes as filed in PubChem.
KCNQ1 pot = potentiators or activators of KCNQ1 channel, primary screen, cell-based, thallium flux, high-throughput; Potassium voltage-gated channel subfamily KQT member 1 (Homo sapiens), P51787; CHO-K1 KCNQ1, thallium flux FluxOR fluorescence; hits give high values; hit rate 0.35% among 310,000; B-score at 10 µM;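 active means fluorescence ratio B-score, a plate-corrected score, at least three library SD, with initial intensity B-score within 5 SD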
Target sequence (P51787 whole entry, looked up): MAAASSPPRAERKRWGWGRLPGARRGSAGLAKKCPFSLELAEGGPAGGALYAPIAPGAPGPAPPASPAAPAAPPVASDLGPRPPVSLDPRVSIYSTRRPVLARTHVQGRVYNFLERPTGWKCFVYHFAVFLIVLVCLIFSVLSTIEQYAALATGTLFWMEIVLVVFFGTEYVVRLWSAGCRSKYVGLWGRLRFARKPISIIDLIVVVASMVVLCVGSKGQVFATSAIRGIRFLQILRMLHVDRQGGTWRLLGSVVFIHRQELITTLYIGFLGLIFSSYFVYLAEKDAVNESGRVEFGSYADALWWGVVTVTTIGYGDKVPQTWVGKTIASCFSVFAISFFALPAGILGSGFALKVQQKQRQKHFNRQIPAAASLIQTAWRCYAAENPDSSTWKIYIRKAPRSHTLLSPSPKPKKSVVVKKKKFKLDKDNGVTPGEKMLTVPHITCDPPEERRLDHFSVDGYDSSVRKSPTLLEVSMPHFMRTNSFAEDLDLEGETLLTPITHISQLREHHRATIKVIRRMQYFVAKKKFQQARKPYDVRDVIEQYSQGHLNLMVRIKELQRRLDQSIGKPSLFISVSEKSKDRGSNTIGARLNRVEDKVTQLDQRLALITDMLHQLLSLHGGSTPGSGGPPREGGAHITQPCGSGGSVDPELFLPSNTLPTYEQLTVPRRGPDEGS
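Material: CHO-K1 cells stably expressing KCNQ1. Medium: assay buffer for compound exposure, DMSO matched across wells. Reagent: K+/Tl+ depolarizing stimulus. Compound dosing: single-concentration screen. Times: 37 °C overnight plating, 90-min dark dye load, 20-min compound pretreatment. Technique: FluxOR Tl+ flux fluorescence.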
hERG protect = hERG rescue from dofetilide block, primary screen, cell-based, CHO-hERG, FluxOR thallium flux, dofetilide IC70 | activation (rescue from dofetilide block), less the hit threshold, % at 10 µM | hit rate 0.51% among 310,000 | dofetilide IC70 present | Voltage-gated inwardly rectifying potassium channel KCNH2 (Homo sapiens), Q12809;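 active means activation above the mean of controls blocked by dofetilide plus 5 SD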;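 further: thallium influx through hERG after potassium depolarization seen as dye fluorescence rise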
Kir21 block = inhibitors of mouse Kir2.1 inward-rectifier potassium channel; HEK293-Kir2.1, FluxOR thallium flux fluorescence; hits give low values; hit rate 0.85% among 310,000; B-score at 10 µM;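 active means fluorescence ratio B-score at or below minus 3 SD of library scores, with starting-brightness B-score within 2 SD, cut at about -4.2 in these data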;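 further: channel flux triggered by added potassium and thallium sulfate stimulus; B-score of peak minus minimum fluorescence over baseline after thallium stimulus; more negative B-score means stronger Kir2.1 block with less thallium influx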
KCNK3 block = human KCNK3 channel inhibitors, primary screen, CHO cells, FluxOR thallium flux, B-score | hit rate 0.84% among 340,000 | B-score at 10 µM | Potassium channel subfamily K member 3 (Homo sapiens), O14649 | FluxOR fluorescence; hits give low values;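 active means B-score under library mean minus 4 SD, starting fluorescence ratio at most library mean plus 5 SD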;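 further: more negative B-score means stronger inhibition of thallium flux through KCNK3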
KCNQ1 block = inhibitors of human KCNQ1 channel, primary screen, cell-based, thallium flux, high-throughput. CHO-K1 KCNQ1, FluxOR thallium flux fluorescence; hits give high values. B-score at 10 µM. hit rate 1.3% among 310,000;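 active means compounds whose thallium flux B-score, printed positive for inhibition, exceeds three library SD while starting fluorescence stays within three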;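 further: channel opened by potassium depolarization with thallium stimulus after 20 min compound exposure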
KCNK9 inh = KCNK9 potassium channel inhibitors, primary screen, HEK293 cells, thallium flux; FluxOR thallium flux fluorescence; hits give low values; B-score at 10 µM; hit rate 1.2% among 310,000;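 active means ratio B-score over 3 SD below the library mean, with starting fluorescence within 5 SD of its mean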;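 further: negative B-score means less thallium flux so channel inhibition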
A number is an active result; . = inactive; / = no result shown. An excerpt weighted towards active compounds, which were near 3.7% of everything screened.

SMILES | KCNQ1 pot | hERG protect | Kir21 block | KCNK3 block | KCNQ1 block | KCNK9 inh
Oc1ccc(C2NCc3ccccc3-n3cccc32)cc1Cl (centres undefined) | . | . | -8.9 | . | . | .
COc1ccccc1OCC(=O)N1CCCC(N(C)Cc2ccccc2)C1 (centres undefined) | . | . | . | . | . | .
CN(C)S(=O)(=O)c1cc(NC(=O)COC(=O)Cc2ccccc2)ccc1Cl | . | . | . | . | 6 | .
CN1c2ccc([N+](=O)[O-])cc2CC2(C(=O)NC(=O)N(c3ccc(Br)cc3)C2=O)C1c1ccccc1 (centres undefined) | . | . | . | . | 6 | .
C=CCn1c(O)c(/C=N/NC(=O)CCCC)c(=O)[nH]c1=S | . | . | . | . | . | .
O=C(Cc1ccccc1F)N1CCN(CC(=O)N2CCCC2)CC1 | / | / | / | . | / | /
CC(=O)c1cn(CCCOc2ccccc2)c2ccccc12 | . | . | -4.6 | . | . | .
Cc1ccccc1N1C(=O)NC(=O)/C(=C/c2ccc(N3CCOCC3)o2)C1=O | . | . | . | . | 6 | .
NC(=Nc1ccccc1)NN=Cc1c[nH]c2ccccc12 | / | / | / | . | / | /
COc1ccc(CNCCc2c(C)[nH]c3ccc(OC(F)(F)F)cc23)c(OC)c1 | . | . | -6.9 | . | . | .
CC(NCc1cccc(Cl)c1Cl)C(O)c1ccccc1 (centres undefined) | . | . | -16 | . | . | .
Oc1ccccc1-[n+]1c(-c2ccccc2)cc(-c2ccccc2)cc1-c1ccccc1 | . | . | -12 | . | 14 | .
ClC1=C(Cl)C2(Cl)C3C(Cl)C=CC3C1(Cl)C2(Cl)Cl (centres undefined) | / | / | / | . | / | /
Cc1ccccc1N1C(=O)/C(=C/c2ccco2)C(=O)NC1=S | . | 13 | . | / | . | .
Cc1ccccc1-[n+]1c(-c2ccccc2)cc(-c2ccccc2)cc1-c1ccccc1 | . | . | -16 | . | 10 | .
CCOc1c(Cl)cc(CNC(C)C(O)c2ccccc2)cc1OC (centres undefined) | . | . | . | . | . | .
O=C1NC(=O)N(c2ccc3c(c2)OCO3)C(=O)/C1=C\c1ccc(N2CCCCC2)o1 | . | . | . | . | 9 | .
CC(NCc1ccc(Cl)cc1)C(O)c1ccccc1 (centres undefined) | . | . | -9 | . | . | .
O=c1c2ccccc2[se]n1-c1ccccc1 | . | . | . | . | . | .
COC(=O)C1=C(c2ccccc2)C[C@@H]2CC[C@H]1N2C(=O)NCCS(C)=O (some centres undefined) | . | . | . | . | . | .
CC(NCc1ccc(Cl)cc1Cl)C(O)c1ccccc1 (centres undefined) | . | . | -10 | . | . | .
CCC(CO)(C(=O)OC1CC2CCC(C1)N2C)c1ccccc1 (centres undefined) | . | . | . | . | . | .
CCOP(=O)(C#CC(C)(C)C)C(C)(O)c1ccccc1 (centres undefined) | . | . | . | . | . | .
Clc1ccccc1C1NCc2ccccc2-n2cccc21 (centres undefined) | . | . | -5.2 | . | . | .
N#CCCn1cc(C(=O)Nc2ccccc2Cl)c(-c2ccc(F)cc2)n1 | . | 8.2 | . | . | . | .
COc1ccccc1-n1c(-c2ccc(C)cc2)nc2ccccc2c1=O | . | . | . | . | . | .
CCc1c(C)nc(N)nc1N1N=C1SCCOc1ccccc1 | . | 8.2 | . | . | . | .
CC(C)c1ccc(C2NCc3ccccc3-n3cccc32)cc1 (centres undefined) | . | . | . | . | . | .
Cc1cc(Cl)ccc1C(=O)C1CCCN(Cc2ccon2)C1 (centres undefined) | . | . | . | . | . | .
O=C1NC(=O)C2(Cc3ccccc3N3CCCC32)C(=O)N1c1ccccc1 (centres undefined) | . | . | . | . | . | .
